Experiment [1] deals with Streptococcus pyogenes. Briefly: Inhibition of Streptococcus pyogenes His-tagged IdeS expressed in Escherichia coli BL21 using IgG1 as substrate at 30 mM incubated for 15 mins prior to substrate addition measured after 20 mins. Put shortly:
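IdeS with tag removed (TEV cleavage, Ni2+ and size-exclusion repurification), stored in PBS. Enzyme preincubated 15 min at room temp with analogue (30 mM stock in 50% DMSO/phosphate pH 7.4) before adding human IgG1. Final IdeS 0.8 μM, analogue at 4.8×10^3 molar excess. 20 min at 37 °C, stopped with iodoacetamide. Triplicates, PBS-for-IdeS controls. Read by SPR as fraction of active IdeS from an IdeS standard curve.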

Experiment [2] addresses T1, Streptopain (Streptococcus pyogenes) (UniProt P0C0J0).
T1 sequence (whole entry): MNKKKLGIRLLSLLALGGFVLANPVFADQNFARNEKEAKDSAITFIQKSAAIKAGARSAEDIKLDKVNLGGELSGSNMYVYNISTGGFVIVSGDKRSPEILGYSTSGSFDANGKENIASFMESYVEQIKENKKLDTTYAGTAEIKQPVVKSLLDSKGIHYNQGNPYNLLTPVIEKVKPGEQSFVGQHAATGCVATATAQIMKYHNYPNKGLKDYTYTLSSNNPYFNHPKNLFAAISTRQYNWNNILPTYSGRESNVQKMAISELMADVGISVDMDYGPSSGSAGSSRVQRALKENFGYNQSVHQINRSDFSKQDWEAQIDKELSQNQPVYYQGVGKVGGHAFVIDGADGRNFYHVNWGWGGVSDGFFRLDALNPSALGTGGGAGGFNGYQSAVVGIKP
In words: Inhibition of Streptococcus pyogenes 5448 SpeB using n-bezoyl-proline-phenylalanine-arginine-p-nitroanilide hydrochloride as substrate at 30 mM incubated for 15 mins prior to substrate addition measured after 30 mins by colorimetry. Put shortly:
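SpeB purified from S. pyogenes 5448 culture supernatant (ammonium sulfate precipitation, ion exchange), activated with 2 mM DTT 30 min at 37 °C. Activated enzyme preincubated 15 min at room temperature with analogue (30 mM stock in 50% DMSO/phosphate pH 7.4; 4.8×10^3 molar excess over 0.28 μM final SpeB). Then 1 mM BPFA substrate in 0.1 M phosphate pH 6 added; OD405 change recorded. Activity expressed relative to uninhibited enzyme.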

In experiment [3] the test system is Streptococcus pyogenes. Briefly: Inhibition of Streptococcus pyogenes His-tagged IdeS expressed in Escherichia coli BL21 using IgG1 as substrate at 30 mM incubated for 15 mins prior to substrate addition measured after 20 mins by SDS-PAGE analysis. The gist of the method:
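Tag-free IdeS (TEV-cleaved, repurified) preincubated 15 min at room temp with peptide or analogue (30 mM stock in 50% DMSO/phosphate pH 7.4), then IgG1 substrate added. Final IdeS 0.8 μM with 4.8×10^3 molar excess of compound. 20 min at 37 °C, quenched with iodoacetamide, IgG cleavage products detected by SDS-PAGE. Triplicates plus enzyme-free controls.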

The target in another experiment is T2, Papain (Carica papaya) (UniProt P00784).
T2 sequence (whole entry): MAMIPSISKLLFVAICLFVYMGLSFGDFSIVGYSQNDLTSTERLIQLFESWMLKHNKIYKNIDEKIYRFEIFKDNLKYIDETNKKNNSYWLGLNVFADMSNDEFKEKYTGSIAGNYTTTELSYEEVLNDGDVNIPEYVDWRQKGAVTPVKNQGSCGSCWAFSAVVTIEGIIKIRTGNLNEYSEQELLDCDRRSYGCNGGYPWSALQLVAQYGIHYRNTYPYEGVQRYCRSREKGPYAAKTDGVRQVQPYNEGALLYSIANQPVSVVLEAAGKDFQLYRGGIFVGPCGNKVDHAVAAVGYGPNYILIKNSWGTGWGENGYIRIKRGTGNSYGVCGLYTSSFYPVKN
In words: Inhibition of papaya papain using Nalpa-benzoyl-DL-arginine 4-nitroanilide hydrochloride as substrate at 30 mM incubated for 10 mins prior to substrate addition measured after 2 hrs by colorimetry. The gist of the method:
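Papain in pH 6.2 phosphate buffer with 1.23 mM EDTA and 1.23 mM DTT, preincubated 10 min at room temp with compound (30 mM stock in 50% DMSO/phosphate pH 6.2). Final papain 0.9 μM, compound at 4.8×10^3 molar excess. Substrate added from 100 mM DMSO stock, 2 h at 37 °C, stopped with acetic acid, Abs405 read. Duplicates on two occasions. Activity relative to no-inhibitor control.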

Experiment [4] is described as follows: Selectivity ratio of Ki for Streptococcus pyogenes IdeS to Ki for papaya papain.
The nature of experiment [5]: Inhibition of Streptococcus pyogenes His-tagged IdeS expressed in Escherichia coli BL21 using IgG1 as substrate by SDS-PAGE analysis. Put shortly:
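Ki by competitive-inhibition fit of initial velocities. 2 μM IdeS with repurified polyclonal IgG at 150, 100, 50, 20 or 10 μM, inhibitor at 5, 2, 0.5 mM or 5, 2.5, 1 mM. Initial cleavage read by non-reducing SDS-PAGE densitometry of IgG, single-cleaved IgG, F(ab')2 and 1/2Fc bands, weighted by mass.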

pKi: −log10 of the molar value. The source made the active and inactive calls. The calls are words filed in the database; no cut-off is given here. Where a SMILES comes first, the peptide text is derived from it.

On to `CC(C)C[C@H](N)C(=O)NCC(=O)N1CCC[C@H](N2CCC[C@H]2C(N)=O)C1`, for which the inhibition entry (in the experiment with Streptococcus pyogenes [1]; in experiment [2]) was “Active” in each case.

On to `CCN(CC(N)=O)[C@@H]1CCCN(C(=O)[C@H](CC(C)C)NC(=O)[C@@H](N)CC(C)C)C1`, for which the inhibition entry (in the experiment on Streptococcus pyogenes [1]; in experiment [2]) was “Active” each time.

As for H-PELLGGPS-OH, the inhibition entry with Streptococcus pyogenes [3] is “inactive”.

For `CC(C)C[C@H](N)C(=O)N1CCC[C@@H](NCC(N)=O)C1`, the inhibition entry (on Papain (Carica papaya); in experiment [2]) was “inactive” in each case. In experiment [4], the Ratio Ki stood at 16. The molecule also showed a pKi in experiment [5] of 2.24. In addition, in the experiment with Streptococcus pyogenes [1], the inhibition result is “Active”.

Take `NC(=O)[C@@H]1CCCN1C(=O)CN[C@H]1CCCNC1`: the inhibition entry in the experiment with Streptococcus pyogenes [1] is “Active”.

With `CC(C)[C@H](NC(=O)[C@H](CO)NC(=O)[C@@H]1CCCN1C(=O)CN)C(=O)O` (H-GPSV-OH), in the experiment with Streptococcus pyogenes [3], the inhibition result was “inactive”.

As for `CCN(CC(N)=O)[C@H]1CCCN(C(=O)[C@H](CC(C)C)NC(=O)[C@@H](N)CC(C)C)C1`, the inhibition result (in the experiment with Streptococcus pyogenes [1]; in experiment [2]) was “Active” in each case.

As to H-LLGGPS-OH, in the experiment on Streptococcus pyogenes [3], the inhibition entry is “inactive”.

On to `NCC(=O)NCC(=O)O` (H-Gly-Gly-OH), for which the inhibition result with Streptococcus pyogenes [3] was “inactive”. Further, in the experiment on Streptococcus pyogenes [1], the inhibition entry is “Active”.

As to `CC(C)C[C@H](NC(=O)[C@@H](N)CC(C)C)C(=O)N1CCC[C@@H](NCC(N)=O)C1`, the inhibition result with Streptococcus pyogenes [1] is “Active”. Also, the inhibition result in experiment [2] was “inactive”.

H-ELLGG-OH: the inhibition entry with Streptococcus pyogenes [3] is “inactive”.

For the molecule `CC(C)C[C@H](NC(=O)[C@@H](N)CC(C)C)C(=O)NCC(=O)NCC(=O)O` (H-LLGG-OH), in the experiment with Streptococcus pyogenes [3], the inhibition result is “inactive”. The inhibition result (in the experiment on Streptococcus pyogenes [1]; in experiment [2]) was “Active” each time.

As to `CC(C)C[C@H](N)C(=O)N1CCC[C@@H](NCC(=O)N2CCC[C@H]2C(N)=O)C1`, in the experiment on Streptococcus pyogenes [1], the inhibition result is “Active”. Also, the inhibition entry in experiment [2] was “inactive”.

Turning to `CC(C)C[C@H](NC(=O)[C@@H](N)CC(C)C)C(=O)N1CCC[C@H](NCC(N)=O)C1`, the inhibition entry with Streptococcus pyogenes [1] was “Active”. For the same molecule, the inhibition result in experiment [2] is “inactive”.

In the case of `NC(=O)CN[C@@H]1CCCNC1`, the inhibition result (at Papain (Carica papaya); in experiment [2]) was “inactive” in each case. Further, the inhibition result in the experiment on Streptococcus pyogenes [1] is “Active”.

For `CC(C)C[C@H](N)C(=O)NCC(=O)N1CCC[C@@H](N2CCC[C@H]2C(N)=O)C1`, the inhibition entry (at Papain (Carica papaya); in the experiment on Streptococcus pyogenes [1]; in experiment [2]) was “Active” in each case.

For `NC(=O)CN[C@H]1CCCNC1`, the inhibition result (on Papain (Carica papaya); in experiment [2]) was “inactive” in each case. Besides, the Ratio Ki in experiment [4] turned out to be 16. In addition, the pKi in experiment [5] was 2.17. For the same molecule, the inhibition entry in the experiment on Streptococcus pyogenes [1] is “Active”.

Regarding `NC(=O)[C@@H]1CCCN1C(=O)CN[C@@H]1CCCNC1`, the inhibition result at Papain (Carica papaya) and with Streptococcus pyogenes [1] was “Active” in each case.

As for `CC(C)C[C@H](N)C(=O)NCC(=O)NCC(=O)N1CCC[C@H]1C(=O)O` (H-LGGP-OH), the inhibition entry in the experiment on Streptococcus pyogenes [3] was “inactive”. The inhibition result in the experiment on Streptococcus pyogenes [1] is “Active”.

For the molecule `NCC(=O)NCC(=O)N1CCC[C@H]1C(=O)N[C@@H](CO)C(=O)O` (H-GGPS-OH), the inhibition entry with Streptococcus pyogenes [3] is “inactive”.

Take `CC(C)C[C@H](N)C(=O)N1CCC[C@H](NCC(N)=O)C1`: the inhibition entry (on Papain (Carica papaya); in experiment [2]) was “inactive” in each case. Besides, the inhibition entry in the experiment on Streptococcus pyogenes [1] is “Active”.

`CC(C)C[C@H](N)C(=O)N1CCC[C@H](NCC(=O)N2CCC[C@H]2C(N)=O)C1`: the inhibition result at Papain (Carica papaya) and with Streptococcus pyogenes [1] was “Active” in each case. Further, in experiment [2], the inhibition result is “inactive”.

Turning to `NCC(=O)N1CCC[C@@H](N2CCC[C@H]2C(N)=O)C1`, the inhibition result with Streptococcus pyogenes [1] was “Active”.

Consider `NCC(=O)N1CCC[C@H](N2CCC[C@H]2C(N)=O)C1`, for which the inhibition entry in the experiment on Streptococcus pyogenes [1] is “Active”.

Values taken from ChEMBL document CHEMBL2034923, “3-aminopiperidine-based peptide analogues as the first selective noncovalent inhibitors of the bacterial cysteine protease IdeS” (J Med Chem, 2012).
